According to ChEMBL document CHEMBL1143003, “Novel tricyclic compounds having acetylene groups at C-8a and cyano enones in rings A and C: highly potent anti-inflammatory and cytoprotective agents” (J Med Chem, 2007):
The source made the active and inactive calls. The rule behind the calls is not given here.

Tests used:
[1] = target: T1, Heme oxygenase 1 (Mus musculus) (UniProt P14901); assay: Induction of HO1 in CD1 mouse liver at 1 umol, po after 6 hrs; type: organism-based
T1 sequence (whole entry): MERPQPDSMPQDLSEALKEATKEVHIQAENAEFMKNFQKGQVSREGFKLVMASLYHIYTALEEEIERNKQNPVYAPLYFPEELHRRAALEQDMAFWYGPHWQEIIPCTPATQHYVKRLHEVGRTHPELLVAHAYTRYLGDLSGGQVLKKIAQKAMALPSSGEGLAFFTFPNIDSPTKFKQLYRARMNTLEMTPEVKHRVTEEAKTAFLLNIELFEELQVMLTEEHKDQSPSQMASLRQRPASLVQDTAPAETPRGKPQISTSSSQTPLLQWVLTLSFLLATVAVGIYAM
Method in brief: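 Compound given orally at 1 μmol. Livers were collected 6 h later, and HO-1 protein was measured by Western blot.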

[2] = target: T1, Heme oxygenase 1 (Mus musculus); assay: Induction of HO1 in CD1 mouse stomach at 1 umol, po after 6 hrs; type: organism-based
Method in brief: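 Male CD-1 mice, three per group, were each gavaged with a single 1 μmol dose. HO-1 induction was then assessed in the stomach.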

[3] = system: RAW; assay: Inhibition of interferon gamma-stimulated NO production in RAW 264.7 cells after 24 hrs; type: functional, cell-based, Mus musculus

Row | Structure (SMILES) | Activity [1] | Activity [2] | IC50 ([3]; Mus musculus, RAW, 24 h) | IC50 ([3]; raw)
1 | CC1(C)CC[C@]2(C(=O)n3ccnc3)CC[C@]3(C)[C@H](C(=O)C=C4[C@@]5(C)C=C(C#N)C(=O)C(C)(C)[C@@H]5CC[C@]43C)[C@@H]2C1 | Active | Active | 1 nM | 
2 | CC1(C)C(=O)C(C#N)=C[C@]2(C)C3=CC(=O)C(C#N)=C[C@]3(C#C[Si](C)(C)C)CC[C@@H]12 |  |  | 3 nM | 
3 | C#C[C@@]12C=C(C#N)C(=O)C=C1[C@]1(C)C=C(C#N)C(=O)C(C)(C)C1CC2 (some centres undefined) |  |  | 1 nM | 
4 | CC1(C)C(=O)C(C#N)=C[C@]2(C)C3=CC(=O)C(C#N)=C[C@]3(C)CC[C@@H]12 | Active | Active | 30 nM | 
5 | CC1(C)C(=O)C(C#N)=C[C@@]2(C)C3=CC(=O)C(C#N)=C[C@@]3(C#C[Si](C)(C)C)CCC12 (some centres undefined) |  |  | 2 nM | 
6 | C#C[C@]12C=C(C#N)C(=O)C=C1[C@@]1(C)C=C(C#N)C(=O)C(C)(C)[C@@H]1CC2 |  |  |  | 3 nM
7 | CC1(C)C(=O)C(C#N)=C[C@]2(C)C3=CC(=O)C(C#N)=CC3(C#C[Si](C)(C)C)CC[C@@H]12 (mixture of isomers) |  |  | 3 nM | 
8 | CC#C[C@]12C=C(C#N)C(=O)C=C1[C@@]1(C)C=C(C#N)C(=O)C(C)(C)[C@@H]1CC2 (racemic) |  |  | 5 nM | 
9 | CCC#C[C@]12C=C(C#N)C(=O)C=C1[C@@]1(C)C=C(C#N)C(=O)C(C)(C)[C@@H]1CC2 (racemic) |  |  | 20 nM | 
10 | CC[C@]12C=C(C#N)C(=O)C=C1[C@@]1(C)C=C(C#N)C(=O)C(C)(C)[C@@H]1CC2 (racemic) |  |  | 10 nM | 
11 | C#C[C@]12C=C(C#N)C(=O)C=C1[C@@]1(C)C=C(C#N)C(=O)C(C)(C)[C@@H]1CC2 (racemic) [listing 1 of 2 here] |  |  |  | 1 nM
12 | C=C[C@]12C=C(C#N)C(=O)C=C1[C@@]1(C)C=C(C#N)C(=O)C(C)(C)[C@@H]1CC2 (racemic) |  |  | 10 nM | 
13 | CC1(C)C(=O)C(C#N)=C[C@]2(C)C3=CC(=O)C(C#N)=C[C@]3(C#CC#N)CC[C@@H]12 (racemic) |  |  | 4 nM | 
14 | C#C[C@]12C=C(C#N)C(=O)C=C1[C@@]1(C)C=C(C#N)C(=O)C(C)(C)[C@@H]1CC2 (racemic) [listing 2 of 2 here] | Active | Active |  | 
15 | CC1(C)CC[C@]2(C(=O)O)CC[C@]3(C)[C@H](C(=O)C=C4[C@@]5(C)C=C(C#N)C(=O)C(C)(C)[C@@H]5CC[C@]43C)[C@@H]2C1 [BARDOXOLONE] | Active | Active | 20 nM | 
16 | CC1(C)CC[C@]2(C#N)CC[C@]3(C)C(C(=O)C=C4[C@@]5(C)C=C(C#N)C(=O)C(C)(C)[C@@H]5CC[C@]43C)C2C1 (some centres undefined) [CDDO-CN] |  |  | 1 nM | 
17 | C[C@@H]1C[C@H]2[C@@H]3CCC4=CC(=O)C=C[C@]4(C)[C@@]3(F)[C@@H](O)C[C@]2(C)[C@@]1(O)C(=O)CO [DEXAMETHASONE] |  |  | 20 nM | 
